What all share (assay type): functional
The test system of one test is Klebsiella pneumoniae. Kind of test: Antimicrobial activity against Klebsiella pneumoniae 10-3 after 18-24 hrs by two-fold serial dilution method. The method, boiled down: (§1)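 Agar-medium twofold serial dilution against Gram-positive and Gram-negative strains; MIC taken as the lowest compound concentration giving complete inhibition of bacterial growth after incubation at 35 °C for 18-24 h.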

Test [1] has as its system Escherichia coli. The test can be described thus: Antimicrobial activity against extended spectrum beta-lactamases-producing Escherichia coli 10-2 after 18-24 hrs by two-fold serial dilution method. The method, boiled down:
as §1

Test [2] deals with Staphylococcus epidermidis. Kind of test: Antimicrobial activity against methicillin-resistant Staphylococcus epidermidis clinical isolate after 18-24 hrs by two-fold serial dilution method.
Test [3] relates to Pseudomonas aeruginosa. The test can be described thus: Antimicrobial activity against extended spectrum beta-lactamases-producing Pseudomonas aeruginosa 10-15 after 18-24 hrs by two-fold serial dilution method. The method, boiled down: as §1
For test [4], the system named is Escherichia coli. Kind of test: Antimicrobial activity against extended spectrum beta-lactamases-producing Escherichia coli 10-4 after 18-24 hrs by two-fold serial dilution method. The method, boiled down: as §1
For test [5], the system named is Streptococcus pneumoniae. The test can be described thus: Antimicrobial activity against extended spectrum beta-lactamases-producing Streptococcus pneumoniae 10-4 after 18-24 hrs by two-fold serial dilution method. The gist of the method:
as §1

For test [6], the system named is Enterococcus faecium. The test can be described thus: Antimicrobial activity against Enterococcus faecium 10-5 after 18-24 hrs by two-fold serial dilution method. The gist of the method:
as §1

In test [7] the test system is Enterococcus faecalis. The test can be described thus: Ratio of gemifloxacin MIC to compound MIC for Enterococcus faecalis 10-6 after 18-24 hrs by two-fold serial dilution method.
In test [8] the test system is Pseudomonas aeruginosa. Kind of test: Antimicrobial activity against Pseudomonas aeruginosa 10-12 after 18-24 hrs by two-fold serial dilution method. The method, boiled down:
as §1

The subject of test [9] is Staphylococcus epidermidis. The test can be described thus: Ratio of gemifloxacin MIC to compound MIC for extended spectrum beta-lactamases-producing methicillin-sensitive Staphylococcus epidermidis 10-15 after 18-24 hrs by two-fold serial dilution method.
In test [10] the test system is Staphylococcus aureus. The test can be described thus: Antimicrobial activity against extended spectrum beta-lactamases-producing methicillin-sensitive Staphylococcus aureus 10-13 after 18-24 hrs by two-fold serial dilution method. The gist of the method:
as §1

The test system of test [11] is Staphylococcus epidermidis. Kind of test: Ratio of levofloxacin MIC to compound MIC for extended spectrum beta-lactamases-producing methicillin-sensitive Staphylococcus epidermidis 10-11 after 18-24 hrs by two-fold serial dilution method. The gist of the method: (§2)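 MICs were determined by the standard twofold serial dilution method on agar media against the test strains, with levofloxacin run as a reference. MIC is the lowest concentration giving complete inhibition of bacterial growth after 18–24 h incubation at 35 °C. The ratio is levofloxacin MIC divided by test-compound MIC.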

Test [12] has as its system Streptococcus pneumoniae. Kind of test: Ratio of levofloxacin MIC to compound MIC for extended spectrum beta-lactamases-producing Streptococcus pneumoniae 10-1 after 18-24 hrs by two-fold serial dilution method.
Test [13] relates to Staphylococcus aureus. Kind of test: Antimicrobial activity against Staphylococcus aureus ATCC […] after 18-24 hrs by two-fold serial dilution method. The gist of the method: as §1
For test [14], the system named is Staphylococcus aureus. The test can be described thus: Ratio of gemifloxacin MIC to compound MIC for extended spectrum beta-lactamases-producing methicillin-sensitive Staphylococcus aureus 10-13 after 18-24 hrs by two-fold serial dilution method.
Test [15] concerns Streptococcus pneumoniae. Kind of test: Ratio of levofloxacin MIC to compound MIC for extended spectrum beta-lactamases-producing Streptococcus pneumoniae 10-4 after 18-24 hrs by two-fold serial dilution method. The gist of the method: as §2
For test [16], the system named is Escherichia coli. Kind of test: Antimicrobial activity against Escherichia coli ATCC 25922 after 18-24 hrs by two-fold serial dilution method. The method, boiled down: as §1
In test [17] the test system is Escherichia coli. Kind of test: Antimicrobial activity against Escherichia coli 10-2 after 18-24 hrs by two-fold serial dilution method. The gist of the method:
as §1

The subject of test [18] is Enterococcus faecium. The test can be described thus: Ratio of gemifloxacin MIC to compound MIC for Enterococcus faecium 10-5 after 18-24 hrs by two-fold serial dilution method.
Test [19] relates to Enterococcus faecalis. The test can be described thus: Ratio of gemifloxacin MIC to compound MIC for Enterococcus faecalis 10-5 after 18-24 hrs by two-fold serial dilution method.
The test system of test [20] is Streptococcus pneumoniae. Kind of test: Antimicrobial activity against extended spectrum beta-lactamases-producing Streptococcus pneumoniae 10-1 after 18-24 hrs by two-fold serial dilution method. The method, boiled down: as §1
The test system of test [21] is Staphylococcus aureus. The test can be described thus: Ratio of levofloxacin MIC to compound MIC for extended spectrum beta-lactamases-producing methicillin-sensitive Staphylococcus aureus 10-13 after 18-24 hrs by two-fold serial dilution method. The method, boiled down:
as §2

Test [22] deals with Pseudomonas aeruginosa. The test can be described thus: Antimicrobial activity against extended spectrum beta-lactamases-producing Pseudomonas aeruginosa 10-5 after 18-24 hrs by two-fold serial dilution method. The method, boiled down:
as §1

In general, MIC refers to the smallest concentration in the dilution series that meets the test's criterion for growth inhibition. High values mean a less susceptible organism, low ones a more susceptible organism. In general, MIC50 refers to the lowest concentration that inhibits either 50% of growth or 50% of the strains tested, depending on the study. A higher MIC50 goes with lower susceptibility. As a reminder, the MIC90 is an inhibitory concentration at the 90% level, which refers to growth in some studies and to a panel of isolates in others. High values mean lower susceptibility, low ones higher susceptibility. Take `COc1ccc(OC)c(CO/N=C2\CN(c3nc4c(cc3F)c(=O)c(C(=O)O)cn4C3CC3)CC2CN)c1.CS(=O)(=O)O` (racemic): the MIC is greater than 128 µg/mL against Klebsiella pneumoniae; greater than 128 µg/mL in the test with Escherichia coli [1]; greater than 128 µg/mL against Pseudomonas aeruginosa [3]; greater than 128 µg/mL against Escherichia coli [4]; 0.015 µg/mL against Streptococcus pneumoniae [5]; 4 µg/mL against Enterococcus faecium [6]. Also, the minimum inhibitory concentration (MIC) with Pseudomonas aeruginosa [8] was greater than 128 µg/mL; against Staphylococcus aureus [10] it was 0.03 µg/mL; against Staphylococcus aureus [13], less than 0.008 µg/mL; with Escherichia coli [16], 0.06 µg/mL; against Escherichia coli [17], greater than 128 µg/mL; with Streptococcus pneumoniae [20], 0.06 µg/mL. This molecule also came in with an MIC against Pseudomonas aeruginosa [22] greater than 128 µg/mL. The same molecule returned an MIC50 in test [2] of 0.25 µg/mL. The molecule also registered an MIC90 in [2] of 4 µg/mL. The Ratio in the test on Enterococcus faecalis [7] came to 2; in test [9] it was 2; in test [11], 8; in the test with Streptococcus pneumoniae [12] it was 8; in the test on Staphylococcus aureus [14], 2; with Streptococcus pneumoniae [15] it was 8. Moreover, the figures for the Ratio with Enterococcus faecium [18], with Enterococcus faecalis [19] and in the test on Staphylococcus aureus [21] were 2, 2 and 8, respectively.

The values above are taken from ChEMBL document CHEMBL2062435, “Synthesis and in vitro antibacterial activity of gemifloxacin derivatives containing a substituted benzyloxime moiety” (2012).
